A short description of series [1]: Effect on erythrocyte shape in human erythrocytes assessed as echinocytes at 50 ug/mL after 48 hrs. The class given is ADME, cell-based. In short, it runs like this:
(§1)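 Fresh erythrocytes at 2% hematocrit incubated 48 h in parasite culture medium alone or with compound. Suspensions then wet-mounted under coverslips and examined at once by phase-contrast microscopy with a 100× oil objective; Giemsa-stained thin smears were also examined. Percent stomatocytes, echinocytes and knizocytes scored using shape definitions of Lim et al.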

Series [2] can be described thus: Hemolytic activity in human erythrocytes at 200 ug/mL after 48 hrs relative to 0.2% saponin. The class given is ADME, cell-based, Erythrocyte. Particulars: read-out: Activity. The procedure, abridged: (§2)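 Uninfected normal erythrocytes at 2% hematocrit incubated 48 h with compound dilutions in duplicate plates. Cells pelleted at 200g for 3 min, and hemoglobin in the supernatant read by absorbance at 405 nm. Percent hemolysis calculated against 0.2% saponin.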

Series [3] in a line: Effect on erythrocyte shape in human erythrocytes assessed as echinocytes at 100 ug/mL after 48 hrs. It counts as ADME, cell-based. In short, it runs like this:
as §1

Series [4] can be described thus: Hemolytic activity in human erythrocytes at 100 ug/mL after 48 hrs relative to 0.2% saponin. It counts as ADME, cell-based, Erythrocyte. Conditions: read-out: Activity. In short, it runs like this:
as §2

Series [5] in a line: Effect on erythrocyte shape in human erythrocytes assessed as stomatocytes at 50 ug/mL after 48 hrs. The class given is ADME, cell-based. In short, it runs like this: as §1
A short description of series [6]: Effect on erythrocyte shape in human erythrocytes assessed as stomatocytes at 100 ug/mL after 48 hrs. It counts as ADME, cell-based. The procedure, abridged:
as §1

The test system of a further series is Plasmodium falciparum. Put plainly: Antiparasitic activity against Plasmodium falciparum 3D7 after 48 hrs. It counts as functional, organism-based. Particulars: 3D7, 48 h. In short, it runs like this: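 P. falciparum 3D7 cultures diluted with fresh medium and erythrocytes to 2% parasitemia, 2% hematocrit. Serial compound dilutions added and plates held 48 h at 37 °C. Viability read as parasite lactate dehydrogenase activity, relative to solvent controls with 0.5% DMSO.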

Series [7] in a line: Effect on erythrocyte shape in human erythrocytes assessed as […] and stomatocytes at 100 ug/mL after 48 hrs. It counts as ADME, cell-based. In short, it runs like this:
as §1

≈ marks a conversion by molar mass, not a printed value.

In the case of `CC1(C)CCC[C@@]2(C)[C@H]1CC[C@@]1(O)CC(CCO)CC[C@@H]12` (stereo partly specified), the Activity in series [1] turned out to be 3%; in series [3] it was 2%; in series [5], 1%; in series [6], 3%. Besides, in series [2], the hemolysis at 48 h, 200 ug/mL turned out to be 5%. For the same compound, the hemolysis at 48 h, 100 ug/mL in series [4] was 0%. Besides, the IC50 in the series with Plasmodium falciparum was found to be 13.3 µg/mL (≈ 45.2 µM).

For the compound `C=C[C@@]1(O)CC[C@H]2[C@@](O)(CC[C@H]3C(C)(C)CCC[C@@]32C)C1`, the Activity in series [1] is 3%; in series [3], 2%; in series [5], 1%; in series [6] it was 1%. Also, the hemolysis at 48 h, 200 ug/mL in series [2] was 0.2%. Moreover, the hemolysis at 48 h, 100 ug/mL in series [4] is 0.6%. In the series on Plasmodium falciparum, this compound came in with a 50% inhibitory concentration (IC50) of 10.7 µg/mL (≈ 36.6 µM).

On to `CCOC(=O)/C=C1/CC[C@H]2[C@@](O)(CC[C@H]3C(C)(C)CCC[C@@]32C)C1`, for which the Activity in series [1] was 0%; in series [3] it was 0%; in series [5], 11%; in series [7] it was 17%. Moreover, in series [2], the hemolysis at 48 h, 200 ug/mL came to 34%. For the same compound, the hemolysis at 48 h, 100 ug/mL in series [4] is 9%. The same compound returned an IC50 in the series on Plasmodium falciparum of 3.9 µg/mL (≈ 11.7 µM).

For `CCOC(=O)/C=C1\CC[C@H]2[C@@](O)(CC[C@H]3C(C)(C)CCC[C@@]32C)C1`, the Activity amounted to 2% in series [1], 0% in series [3], 2% in series [5] and 8% in series [6]. In addition, in series [2], the hemolysis at 48 h, 200 ug/mL amounted to 17%. Besides, the hemolysis at 48 h, 100 ug/mL in series [4] was 3%. Also, inhibition in the series on Plasmodium falciparum was half-maximal at 5.7 µg/mL (≈ 17 µM) (IC50).

In turn, `C=C[C@@]1(C)CCC2[C@@](O)(CC[C@H]3C(C)(C)[C@@H](O)CC[C@]23C)C1` (stereo partly specified) came in with a 50% inhibitory concentration (IC50) with Plasmodium falciparum of 7 µg/mL (≈ 22.8 µM).

`C=C[C@]1(C)C=C2CC[C@H]3C(C)(CO)[C@@H](O)CC[C@]3(C)[C@H]2CC1` (stereo partly specified) yielded a 50% inhibitory concentration (IC50) in the series on Plasmodium falciparum of 7 µg/mL (≈ 23 µM).

In the case of `CC1(C)CCC[C@@]2(C)[C@H]1CC[C@@]1(O)C/C(=C\CO)CC[C@@H]12`, the Activity in series [1] was determined as 1%; in series [3], 0%; in series [5], 5%; in series [6], 64%. In series [2], the hemolysis at 48 h, 200 ug/mL turned out to be 102%. The hemolysis at 48 h, 100 ug/mL in series [4] amounted to 2%. Further, the IC50 in the series with Plasmodium falciparum was determined as 10.6 µg/mL (≈ 36.2 µM).

For `CCO[C@@]12CC[C@H]3[C@@](CC[C@H]4C(C)(C)CCC[C@@]43C)(C1)OC(=O)C2`, the Activity in series [1] was determined as 2%; in series [3], 9%; in series [5], 1%; in series [6] it was 0%. In series [2], the hemolysis at 48 h, 200 ug/mL came out at 0%. Further, in series [4], the hemolysis at 48 h, 100 ug/mL came out at 0%. The same compound registered a half-maximal inhibitory concentration (IC50) with Plasmodium falciparum of 19.6 µg/mL (≈ 58.6 µM).

On to `C=C[C@@]1(C)CCC2=C(C1)C(=O)C[C@H]1C(C)(CO)[C@@H](O)CC[C@]21C` (stereo partly specified), for which, in the series on Plasmodium falciparum, half-maximal inhibition (IC50) was put at 7 µg/mL (≈ 22 µM).

Turning to `C=C[C@@]1(C)CCC2=C(CC[C@H]3C(C)(C)[C@@H](O)CC[C@]23C)C1`, in the series on Plasmodium falciparum, the IC50 worked out at 7 µg/mL (≈ 24.3 µM).

For orientation: IC50 means the midpoint of a concentration-inhibition curve. Read a low IC50 as greater potency.
